From ChEMBL document CHEMBL2390929, “New nitric oxide donating 1,2,4-triazole/oxime hybrids: synthesis, investigation of anti-inflammatory, ulceroginic liability and antiproliferative activities” (Bioorg Med Chem, 2013)

Assays:
SW-620 = assay: Cytotoxicity against human SW620 cells assessed as cell growth at 10^-5 M after 48 hrs by SRB assay; assay type: functional; conditions: SW-620, 48 h, read-out: Activity
Summary of the method: (§1)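 NCI-60 one-dose screen across nine tumour subpanels. Each agent added once at 10^-5 M, cultures incubated 48 h. Endpoint is sulforhodamine B protein staining read spectrophotometrically. Output is percent growth of treated cells relative to untreated controls.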

Rattus norvegicus [1] = assay: Antiinflammatory activity in albino rat assessed as inhibition of carrageenan-induced paw edema at 0.28 mmol/kg, po after 1 hr relative to control; assay type: functional
Summary of the method: (§2)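 Adult male albino rats (120–140 g), four per group, fasted 24 h with water allowed. Test agent suspended in 0.5% w/v aqueous CMC and given orally at 0.28 mmol/kg; controls received CMC alone. After 30 min, 0.1 mL fresh 1% carrageenan in saline was injected subplantar into the right hind paw and saline into the left. Paw thickness was measured by Vernier caliper; % inhibition = [(VR−VL)control − (VR−VL)treated]/(VR−VL)control ×100. Mean ± SEM, one-way ANOVA.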

[2] = Induction of nitric oxide release in phosphate buffer at pH 7.4 at 0.1 mM after 6 hrs by Griess method in presence of 0.5 mM of N-acetylcysteine; assay type: physicochemical; conditions: pH 7.4, 6 h, 100 µM
Summary of the method: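 Compound in DMF diluted to final 10^-4 M in 1:1 50 mM phosphate buffer pH 7.4/MeOH with 5×10^-4 M N-acetylcysteine, 37 °C. Aliquot mixed with Griess reagent, 10 min at room temperature, A546 read. Nitrite quantified against sodium nitrite standards (10–80 nmol/mL); NO expressed as mol/mol. n = 4 reaction mixtures per compound.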

CCRF-CEM = assay: Cytotoxicity against human CCRF-CEM cells assessed as cell growth at 10^-5 M after 48 hrs by SRB assay; assay type: functional; conditions: read-out: Activity
Summary of the method: (§3)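 NCI 60-cell-line primary one-dose screen across nine tumour subpanels. Compound added at a single concentration of 10^-5 M and cultures incubated 48 h. Endpoint was sulforhodamine B protein staining read spectrophotometrically, with growth expressed as percent of untreated control cells.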

OVCAR-8 = assay: Cytotoxicity against human OVCAR8 cells assessed as cell growth at 10^-5 M after 48 hrs by SRB assay; assay type: functional; conditions: OVCAR-8, 48 h, read-out: Activity; summary of the method: as §3
UO-31 = assay: Cytotoxicity against human UO31 cells assessed as cell growth at 10^-5 M after 48 hrs by SRB assay; assay type: functional; conditions: UO-31, 48 h, read-out: Activity; summary of the method: as §1
SK-MEL-2 = assay: Cytotoxicity against human SK-MEL-2 cells assessed as cell growth at 10^-5 M after 48 hrs by SRB assay; assay type: functional; conditions: SK-MEL-2, 48 h, read-out: Activity; summary of the method: as §3
SR = assay: Cytotoxicity against human SR cells assessed as cell growth at 10^-5 M after 48 hrs by SRB assay; assay type: functional; conditions: read-out: Activity; summary of the method: as §1
Malme-3M = assay: Cytotoxicity against human MALME-3M cells assessed as cell growth at 10^-5 M after 48 hrs by SRB assay; assay type: functional; conditions: read-out: Activity; summary of the method: as §3
LOX IMVI = assay: Cytotoxicity against human LOXIMVI cells assessed as cell growth at 10^-5 M after 48 hrs by SRB assay; assay type: functional; conditions: read-out: Activity; summary of the method: as §3
CAKI-1 = assay: Cytotoxicity against human CAKI-1 cells assessed as cell growth at 10^-5 M after 48 hrs by SRB assay; assay type: functional; conditions: CAKI-1, 48 h, read-out: Activity; summary of the method: as §3
Rattus norvegicus [3] = assay: Antiinflammatory activity in albino rat assessed as inhibition of carrageenan-induced paw edema at 0.28 mmol/kg, po after 3 hrs relative to control; assay type: functional; summary of the method: as §2
Rattus norvegicus [4] = assay: Antiinflammatory activity in albino rat assessed as inhibition of carrageenan-induced paw edema at 0.28 mmol/kg, po after 4 hrs relative to control; assay type: functional; summary of the method: as §2
PC-3 = assay: Cytotoxicity against human PC3 cells assessed as cell growth at 10^-5 M after 48 hrs by SRB assay; assay type: functional; conditions: PC-3, 48 h, read-out: Activity; summary of the method: as §3
SF-539 = assay: Cytotoxicity against human SF539 cells assessed as cell growth at 10^-5 M after 48 hrs by SRB assay; assay type: functional; conditions: SF-539, 48 h, read-out: Activity; summary of the method: as §3
HCT-15 = assay: Cytotoxicity against human HCT15 cells assessed as cell growth at 10^-5 M after 48 hrs by SRB assay; assay type: functional; conditions: HCT-15, 48 h, read-out: Activity; summary of the method: as §3
NCI-H522 = assay: Cytotoxicity against human NCI-H522 cells assessed as cell growth at 10^-5 M after 48 hrs by SRB assay; assay type: functional; conditions: NCI-H522, 48 h, read-out: Activity; summary of the method: as §3
MDA-MB-231 = assay: Cytotoxicity against human MDA-MB-231 cells assessed as cell growth at 10^-5 M after 48 hrs by SRB assay; assay type: functional; conditions: MDA-MB-231, 48 h, read-out: Activity; summary of the method: as §3
MDA-MB-468 = assay: Cytotoxicity against human MDA-MB-468 cells assessed as cell growth at 10^-5 M after 48 hrs by SRB assay; assay type: functional; conditions: MDA-MB-468, 48 h, read-out: Activity; summary of the method: as §3
M14 = assay: Cytotoxicity against human M14 cells assessed as cell growth at 10^-5 M after 48 hrs by SRB assay; assay type: functional; conditions: M14, 48 h, read-out: Activity; summary of the method: as §3
UACC-257 = assay: Cytotoxicity against human UACC257 cells assessed as cell growth at 10^-5 M after 48 hrs by SRB assay; assay type: functional; conditions: UACC-257, 48 h, read-out: Activity; summary of the method: as §1
UACC-62 = assay: Cytotoxicity against human UACC62 cells assessed as cell growth at 10^-5 M after 48 hrs by SRB assay; assay type: functional; conditions: UACC-62, 48 h, read-out: Activity; summary of the method: as §1
RPMI-8226 = assay: Cytotoxicity against human RPMI8226 cells assessed as cell growth at 10^-5 M after 48 hrs by SRB assay; assay type: functional; conditions: RPMI-8226, 48 h, read-out: Activity; summary of the method: as §3
HL-60(TB) = assay: Cytotoxicity against human HL-60(TB) cells assessed as cell growth at 10^-5 M after 48 hrs by SRB assay; assay type: functional; conditions: HL-60, 48 h, read-out: Activity
Summary of the method: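 NCI 60-cell-line one-dose screen: compound added to cultures at a single concentration of 10^-5 M, incubated 48 h. End point by sulforhodamine B protein staining, read spectrophotometrically. Value is percent growth of treated cells relative to untreated control cells.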

KM12 = assay: Cytotoxicity against human KM12 cells assessed as cell growth at 10^-5 M after 48 hrs by SRB assay; assay type: functional; conditions: KM12, 48 h, read-out: Activity; summary of the method: as §3
Rattus norvegicus [5] = assay: Antiinflammatory activity in albino rat assessed as inhibition of carrageenan-induced paw edema at 0.28 mmol/kg, po after 5 hrs relative to control; assay type: functional; summary of the method: as §2
OVCAR-4 = assay: Cytotoxicity against human OVCAR4 cells assessed as cell growth at 10^-5 M after 48 hrs by SRB assay; assay type: functional; conditions: OVCAR-4, 48 h, read-out: Activity; summary of the method: as §3
IGROV-1 = assay: Cytotoxicity against human IGROV1 cells assessed as cell growth at 10^-5 M after 48 hrs by SRB assay; assay type: functional; conditions: IGROV-1, 48 h, read-out: Activity; summary of the method: as §3
HOP-92 = assay: Cytotoxicity against human HOP92 cells assessed as cell growth at 10^-5 M after 48 hrs by SRB assay; assay type: functional; conditions: HOP-92, 48 h, read-out: Activity; summary of the method: as §3

`CCn1c(SC/C(=N/O)c2ccccc2)nnc1-c1ccc(OC)c(OC)c1` gave a growth at 10 µM (SW-620) of 106%, an inhibition in vivo at 280 µmol/kg (Rattus norvegicus [1]) of 61% and an Activity [2] of 0.2 mol/mol. It also gave a growth at 10 µM (CCRF-CEM) of 98%, a growth at 10 µM (OVCAR-8) of 104% and a growth at 10 µM (UO-31) of 85.4%. For the same compound, the growth at 10 µM (SK-MEL-2) was 105%, the growth at 10 µM (SR) was 95.4% and the growth at 10 µM (Malme-3M) was 94.8%. The growth at 10 µM (LOX IMVI) was 93%, the growth at 10 µM (CAKI-1) was 102% and the inhibition in vivo at 280 µmol/kg (Rattus norvegicus [3]) was 71%. It also gave an inhibition in vivo at 280 µmol/kg (Rattus norvegicus [4]) of 82%, a growth at 10 µM (PC-3) of 101% and a growth at 10 µM (SF-539) of 100%. It also gave a growth at 10 µM (HCT-15) of 105%, a growth at 10 µM (NCI-H522) of 89.4% and a growth at 10 µM (MDA-MB-231) of 104%. For the same compound, the growth at 10 µM (MDA-MB-468) was 111%, the growth at 10 µM (M14) was 126% and the growth at 10 µM (UACC-257) was 104%. It also gave a growth at 10 µM (UACC-62) of 95.5%, a growth at 10 µM (RPMI-8226) of 101% and a growth at 10 µM (HL-60(TB)) of 95.8%. It also gave a growth at 10 µM (KM12) of 100%, an inhibition in vivo at 280 µmol/kg (Rattus norvegicus [5]) of 71% and a growth at 10 µM (OVCAR-4) of 97.5%. For the same compound, the growth at 10 µM (IGROV-1) was 106% and the growth at 10 µM (HOP-92) was 107%.
